Measurements published in ChEMBL document CHEMBL3585274, “Antiviral Activity of Diterpene Esters on Chikungunya Virus and HIV Replication” (J Nat Prod, 2015).
pEC50: −log10 of the molar value.

How the values were obtained:
[1] = Selectivity index, CC50 for african green monkey Vero cells to EC50 for chikungunya virus Indian ocean strain 899; assay type: toxicity, cell-based; details: read-out: Ratio CC50/EC50
Chikungunya virus = test: Antiviral activity against chikungunya virus Indian ocean strain 899 infected in Vero cells assessed as virus-induced cytopathic effect after 6 to 7 days; assay type: functional, cell-based; details: Indian ocean strain 899, Vero
[2] = tested on: Human immunodeficiency virus 1; test: Antiviral activity against HIV1 3B infected in MT4 cells assessed as cell viability after 5 days by MTT assay; assay type: functional, organism-based; details: Human immunodeficiency virus 1, 3B, MT4, 120 h
How it was run: (§1)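 MT-4 cells ([…] cells/mL suspension) infected with HIV-1 IIIB or HIV-2 ROD at 100−300 CCID50, with mock-infected wells run in parallel. Serial 5-fold compound dilutions in triplicate wells. Viability by MTT after 5 days, absorbance at 540 and 690 nm, median OD of three wells. Median ± median absolute deviation from ≥3 independent assays.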

[3] = tested on: Human immunodeficiency virus 2; test: Antiviral activity against HIV2 ROD infected in MT4 cells assessed as cell viability after 5 days by MTT assay; assay type: functional, organism-based; details: Human immunodeficiency virus 2, ISOLATE ROD, MT4, 120 h; how it was run: as §1
[4] = Selectivity index, CC50 for african green monkey Vero cells to EC50 for HIV1 3B; assay type: toxicity, cell-based; details: read-out: Ratio CC50/EC50
How it was run: (§2)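 SI = CC50 in Vero cells ÷ EC50 against HIV-1 IIIB or HIV-2 ROD. CC50 is the 50% antimetabolic concentration from MTS dose−response in Vero. EC50 is from the MT-4/MTT 5-day antiviral assay.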

[5] = Selectivity index, CC50 for african green monkey Vero cells to EC50 for HIV2 ROD; assay type: toxicity, cell-based; details: read-out: Ratio CC50/EC50; how it was run: as §2

SMILES | selectivity ratio [1] | pEC50 (Chikungunya virus) | pEC50 [2] | pEC50 [3] | selectivity ratio [4] | selectivity ratio [5]
COc1cc(CC(=O)OCC2=C[C@H]3[C@@H]4C(C)(C)[C@]4(OC(C)=O)[C@H](OC(=O)Cc4ccccc4)[C@@H](C)[C@]3(O)[C@@H]3C=C(C)C(=O)[C@@]3(O)C2)ccc1O | 14.2 | 5.77 | 6.12 | 7.10 | 23 | 
CC(=O)O[C@@H]1[C@@H](C)[C@@]2(O)[C@@H](C=C(CO)C[C@]3(O)C(=O)C(C)=C[C@@H]23)[C@@H]2C(C)(C)[C@]12OC(C)=O | 4.2 | 5.03 | 5.32 | 6.00 | > 59 | 
CCCCCCCCCC(=O)O[C@@H]1[C@@H](C)[C@@]2(O)[C@@H](C=C(CO)C[C@@]3(O)C(=O)C(C)=C[C@@H]23)[C@@H]2C(C)(C)[C@]12OC(=O)CCCCCCCCC | 2.2 | 5.82 | < 4.80 | < 4.80 |  | 
CC(=O)O[C@@]12[C@H](O)[C@@H](C)[C@@]3(O)[C@@H](C=C(CO)C[C@]4(O)C(=O)C(C)=C[C@@H]34)[C@@H]1C2(C)C |  | < 3.76 | < 3.66 | 4.00 | 1 | 
CC1=C[C@]23C(=O)[C@@H](C=C(COC(=O)c4ccccc4)[C@@H](O)[C@]2(O)[C@H]1OC(=O)c1ccccc1)[C@H]1[C@@H](C[C@H]3C)C1(C)C | 6.4 | 5.92 | 7.57 | 8.05 | 3400 | 
CCCCCCCCCCCCCC(=O)O[C@@H]1[C@@H](C)[C@@]2(O)[C@@H](C=C(CO)C[C@@]3(O)C(=O)C(C)=C[C@@H]23)[C@@H]2C(C)(C)[C@]12OC(C)=O | 1.9 |  | < 4.74 | < 4.77 |  | 
CCCC(=O)O[C@@H]1[C@@H](C)[C@@]2(O)[C@@H](C=C(CO)C[C@]3(O)C(=O)C(C)=C[C@@H]23)[C@@H]2C(C)(C)[C@]12OC(=O)CCC | 2.1 | 5.74 | 7.10 | 7.85 | 3160 | 
CC(=O)O[C@@H]1[C@@H](C)[C@@]2(O)[C@@H](C=C(CO)C[C@]3(O)C(=O)C(C)=C[C@@H]23)[C@@H]2C(C)(C)[C@]12O | 0.8 | < 3.61 | < 3.51 | < 3.51 | > 1 | 
CCCCCCCCCC(=O)O[C@@H]1[C@@H](C)[C@@]2(O)[C@@H](C=C(CO)C[C@]3(O)C(=O)C(C)=C[C@@H]23)[C@@H]2C(C)(C)[C@]12O | 1.5 | 5.31 | 5.31 | 5.70 | 4 | 
CCCC(=O)O[C@@]12[C@H](O)[C@@H](C)[C@@]3(O)[C@@H](C=C(CO)C[C@]4(O)C(=O)C(C)=C[C@@H]34)[C@@H]1C2(C)C | 12.3 | 4.70 | 3.91 | 4.60 | > 3 | 
CCCCCCCCCC(=O)O[C@@]12[C@H](O)[C@@H](C)[C@@]3(O)[C@@H](C=C(CO)C[C@]4(O)C(=O)C(C)=C[C@@H]34)[C@@H]1C2(C)C | 9.7 | 5.66 | 6.05 | 6.82 | 130 | 
CCCCCCCCCCCCCC(=O)O[C@@]12[C@H](O)[C@@H](C)[C@@]3(O)[C@@H](C=C(CO)C[C@]4(O)C(=O)C(C)=C[C@@H]34)[C@@H]1C2(C)C | 9 | 6.00 | 6.62 | 7.11 | 107 | 
CCCCCC(=O)O[C@@H]1[C@@H](C)[C@@]2(O)[C@@H](C=C(CO)C[C@]3(O)C(=O)C(C)=C[C@@H]23)[C@@H]2C(C)(C)[C@]12OC(=O)CCCCC | 1.8 | 5.49 | 8.15 | 8.92 | 2890 | 
CCCCCCCCCC(=O)O[C@@H]1[C@@H](C)[C@@]2(O)[C@@H](C=C(CO)C[C@]3(O)C(=O)C(C)=C[C@@H]23)[C@@H]2C(C)(C)[C@]12OC(=O)CCCCCCCCC | 686 | 8.22 | 8.92 | 9.70 | 754 | 
C/C=C(\C)C(=O)O[C@@H]1[C@@H](C)[C@@]2(O)[C@@H](C=C(CO)C[C@]3(O)C(=O)C(C)=C[C@@H]23)[C@@H]2C(C)(C)[C@]12OC(=O)CCCCCCCCC | 3.3 | 5.96 | 8.82 | 9.70 | 600 | 
CNc1ccccc1C(=O)O[C@@H]1[C@@H](C)[C@@]2(O)[C@@H](C=C(CO)C[C@]3(O)C(=O)C(C)=C[C@@H]23)[C@@H]2C(C)(C)[C@]12OC(C)=O | 1.1 | 4.82 | 8.05 | 5.52 | 749 | 
CC(=O)OCC1=C[C@H]2[C@@H]3C(C)(C)[C@]3(OC(C)=O)[C@H](O)[C@@H](C)[C@]2(O)[C@@H]2C=C(C)C(=O)[C@@]2(O)C1 | 1.7 | 4.61 | < 3.55 | 3.61 | 1 | 
CCCCCCCCC(=O)O[C@@H]1[C@@H](C)[C@@]2(O)[C@@H](C=C(COC(=O)Cc3ccc(O)c(OC)c3)C[C@]3(O)C(=O)C(C)=C[C@@H]23)[C@@H]2C(C)(C)[C@]12OC(=O)CCCCCCCC | 3.7 | 6.22 | 7.44 | 8.40 | 483 | 
CC(=O)OCC1=C[C@H]2[C@@H]3C(C)(C)[C@]3(OC(C)=O)[C@H](OC(C)=O)[C@@H](C)[C@]2(O)[C@@H]2C=C(C)C(=O)[C@@]2(O)C1 | 2.2 | 4.49 | 4.56 | 5.18 | > 9 | 
CCCC(=O)O[C@@H]1[C@@H](C)[C@@]2(O)[C@@H](C=C(C=O)C[C@]3(O)C(=O)C(C)=C[C@@H]23)[C@@H]2C(C)(C)[C@]12OC(=O)CCC | 2.7 | 4.88 | < 4.70 | < 4.46 |  | 
CCCCCCCCCCCCCC(=O)O[C@@H]1[C@@H](C)[C@@]2(O)[C@@H](C=C(C=O)C[C@]3(O)C(=O)C(C)=C[C@@H]23)[C@@H]2C(C)(C)[C@]12OC(C)=O | 5.9 | 6.15 | 5.48 | 5.92 | 5 | 
C/C=C(/C)C(=O)O[C@H]1C(C)=C[C@]23C(=O)[C@@H](C=C(CO)[C@@H](O)[C@]12O)[C@H]1[C@@H](C[C@H]3C)C1(C)C [INGENOL MEBUTATE] | 2.3 | 4.64 | 7.77 | 8.05 | 7850 | 
CC1=C[C@]23C(=O)[C@@H](C=C(CO)[C@@H](O)[C@]2(O)[C@H]1O)[C@H]1[C@@H](C[C@H]3C)C1(C)C [INGENOL] | 4.8 | 4.52 | 3.68 | 3.88 | > 2 | 
CCCCCCCCCCCCCC(=O)O[C@@H]1[C@@H](C)[C@@]2(O)[C@@H](C=C(CO)C[C@]3(O)C(=O)C(C)=C[C@@H]23)[C@@H]2C(C)(C)[C@]12OC(C)=O [PHORBOL MYRISTATE ACETATE] | 1960 |  | 9.05 | 9.15 | 220 | 
CC1=C[C@H]2[C@@]3(O)[C@H](C)[C@@H](O)[C@]4(O)[C@H]([C@@H]3C=C(CO)C[C@]2(O)C1=O)C4(C)C [PHORBOL] | > 1 | < 3.46 | < 3.46 | < 3.46 | > 1 | 
CC(=O)O[C@@]12C[C@@H](C)[C@@]3(O)[C@@H](C=C(CO)C[C@]4(O)C(=O)C(C)=C[C@@H]34)[C@@H]1C2(C)C [PROSTRATIN] | 22.8 | 5.57 | 5.72 | 6.05 | 171 | 
C=C(C)[C@]12C[C@@H](C)[C@@]34O[C@](Cc5ccccc5)(O[C@@H]1[C@@H]3C=C(COC(=O)Cc1ccc(O)c(OC)c1)C[C@]1(O)C(=O)C(C)=C[C@@H]41)O2 [RESINIFERATOXIN] | 2.3 | 5.74 | 4.59 | 4.65 | 8 | 
Cc1cn([C@H]2C[C@H](N=[N+]=[N-])[C@@H](CO)O2)c(=O)[nH]c1=O [ZIDOVUDINE] |  |  | 5.15 | 5.22 | 3520 | > 4180
